Measurements collected from several papers.
Compare with care: the assays were run in different laboratories.
Observed: microbial growth

SMILES	organism	technique	strain	time	MIC
CCCCCCCCNC(=O)Nc1ccc2c(c1)OC(F)(F)O2	Staphylococcus aureus		NCTC8325		> 100 µM
O=C1NC(=S)S/C1=C\c1ccc(-c2ccc(N(c3ccccc3)c3ccccc3)cc2)c2ccccc12	Micrococcus luteus	broth dilution	ATCC10240		250 µg/mL
CC1=NN(CNC(=O)c2ccccc2)C(=O)C1=NNn1c(-c2ccccc2)nc2ccccc2c1=O	Micrococcus luteus	broth dilution		24 h	51.9 µM
O=C(O)CN1C(=O)/C(=C/c2ccc(-c3ccc(N(c4ccccc4)c4ccccc4)cc3)c3ccccc23)SC1=S	Micrococcus luteus	broth dilution	ATCC10240		31.3 µg/mL
CS(=O)(=O)N1CCN(Cc2cc3nc(-c4cccc5[nH]ncc45)nc(N4CCOCC4)c3s2)CC1	Staphylococcus aureus		NCTC8325		> 30 µM
CC1(C)S[C@@H]2[C@H](NC(=O)[C@H](N)c3ccccc3)C(=O)N2[C@H]1C(=O)O	Bifidobacterium longum	broth dilution	ATCCBAA999		0.25 µg/mL
O=C(O)c1cn(C2CC2)c2cc(N3CCNCC3)c(F)cc2c1=O	Micrococcus luteus	broth dilution		24 h	0.57 µM
Cc1cc(C(C)Nc2ccccc2)c2nc(N3CCOCC3)cc(=O)n2c1 (centres unmarked)	Staphylococcus aureus		NCTC8325		> 30 µM
CC1=NN(CNc2ccc(Cl)cc2)C(=O)C1=NNn1c(-c2ccccc2)nc2ccccc2c1=O	Micrococcus luteus	broth dilution		24 h	103 µM
O=C(O)CN1C(=O)/C(=C/c2ccc(-c3ccc(N(c4ccccc4)c4ccccc4)cc3)c3ccccc23)NC1=S	Micrococcus luteus	broth dilution	ATCC10240		> 1000 µg/mL
NC1(c2ccc(-c3nc4ccn5c(=O)[nH]nc5c4cc3-c3ccccc3)cc2)CCC1	Staphylococcus aureus		NCTC8325		> 30 µM
O=c1[nH]c(NCc2ccc(Cl)c(Cl)c2)nc2ncn(CCN3CCOCC3)c12	Lactobacillus acidophilus	agar dilution		48 h	4 µg/mL
Cc1ccc(NC(=O)c2cccc(N(C)C)c2)cc1NC(=O)c1ccc(O)cc1	Staphylococcus aureus		NCTC8325		> 30 µM
O=C1NC(=S)S/C1=C\c1c2ccccc2c(-c2ccc(N(c3ccccc3)c3ccccc3)cc2)c2ccccc12	Micrococcus luteus	broth dilution	ATCC10240		> 1000 µg/mL
CC1=NN(CNc2ccc(C(=O)O)cc2)C(=O)C1=NNn1c(-c2ccccc2)nc2ccccc2c1=O	Micrococcus luteus	broth dilution		24 h	50.5 µM
O=C(O)CN1C(=O)/C(=C/c2ccc(-c3ccc(N(c4ccccc4)c4ccccc4)cc3)cc2)NC1=S	Micrococcus luteus	broth dilution	ATCC10240		1.95 µg/mL
Cc1ncc([N+](=O)[O-])n1CCO	Lactobacillus acidophilus	agar dilution		48 h	> 16 µg/mL
